Assay results pooled from the literature.
Lines come from different studies, so protocols differ.
Effect on: cell growth or viability

Compound | cell line | assay | conditions | endpoint | value
COc1cccc(Oc2ccccc2NC(=O)CNC(=O)c2cccc3ccccc23)c1 | KM12 | SRB | 48 h | GI50 | 0.191 µM
COc1ccc2c(c1)C(=NNc1nnc(Cc3ccccc3)c3ccccc13)C(=O)N2 | ZR75 |  | 30 µM | inhibition | 30.9%
S=C([S][Au-][P+](CCCCCC[P+]([Au-][S]C(=S)n1cccn1)(c1ccccc1)c1ccccc1)(c1ccccc1)c1ccccc1)n1cccn1 | KM12 |  |  | GI50 | 0.434 µM
CCN(CC)CCNC(=O)c1c(C)[nH]c(/C=C2\C(=O)Nc3ccc(F)cc32)c1C | ZR75 |  | 30 µM | inhibition | 90.7%
O=C1Nc2ccccc2C1=NNc1nnc(Cc2ccccc2)c2ccccc12 | ZR75 |  | 30 µM | inhibition | 54.3%
Cn1cc(-c2cc(N3CCCCS3(=O)=O)ccc2Oc2ccc(F)cc2F)c2c(F)c[nH]c2c1=O | MOLM-14 | CCK-8 | 72 h | GI50 | 0.0081 µM
COc1cc2ncnc(NN=C3C(=O)Nc4ccccc43)c2cc1OC | ZR75 |  | 30 µM | inhibition | 50.4%
CC#CC(=O)N1CC[C@@H](n2cc(-c3ccc(Oc4c(F)cccc4F)cc3)c3c(N)n[nH]c(=O)c32)C1 | JeKo-1 | ATP luminescence | 72 h | GI50 | 4.88 µM
COc1ccc2c(c1)C(=NNc1ncnc3cc(OC)c(OC)cc13)C(=O)N2 | ZR75 |  | 10 µM | inhibition | 32%
Cc1ccc(C(CS(=O)(=O)c2ccccc2)=NNC2=NC(=O)C(=NNc3ccccc3)S2)cc1 | WM 266-4 | MTT | 6.3 µM, 48 h | viability | 48.2%
CN1C(=O)/C(=N\NC(=O)c2cc3ccccc3[nH]2)c2cc(Cl)ccc21 | ZR75 |  | 30 µM | inhibition | 81.8%
O=C(Cc1ccc(C(F)(F)F)cc1)Nc1cccc(C(=O)Nc2ccc3[nH]ncc3c2)c1 | KM12 | ATP luminescence | 72 h | IC50 | 48.4 µM
Cc1ccc(C(CS(=O)(=O)c2ccccc2)=NNc2nc(C)c(N=Nc3cccc(C)c3)s2)cc1 | WM 266-4 | MTT | 100 µM, 48 h | viability | 32.8%
CN1C(=O)/C(=N\NC(=O)c2cc3ccccc3[nH]2)c2cc(Br)ccc21 | ZR75 |  | 30 µM | inhibition | 90.2%
O=C(Nc1ccc(C(F)(F)F)cc1)Nc1cccc(C(=O)Nc2ccc3[nH]ncc3c2)c1 | KM12 | ATP luminescence | 72 h | IC50 | 33.5 µM
O=C1Nc2ccccc2/C1=N/NC(=O)c1cc2ccccc2[nH]1 | ZR75 |  | 30 µM | inhibition | 57.7%
Cc1ccc(C(CS(=O)(=O)c2ccccc2)=NNc2nc(-c3ccc(OCCCCOc4ccc(-c5csc(NN=C(CS(=O)(=O)c6ccccc6)c6ccc(C)cc6)n5)cc4)cc3)cs2)cc1 | WM 266-4 | MTT | 0.4 µM, 48 h | viability | 77%
COc1cc2ncnc(NN=C3C(=O)Nc4ccc(C)cc43)c2cc1OC | ZR75 |  | 30 µM | inhibition | 40.4%
O=C(Nc1cnn2ccc(N3CCC[C@@H]3c3cc(F)ccc3F)nc12)N1CC[C@H](O)C1 | KM12 | ATP luminescence | 72 h | IC50 | > 50 µM
Cc1ccc(C(CS(=O)(=O)c2ccccc2)=NN=C2N=C(c3ccc(Br)cc3)CS2)cc1 | WM 266-4 | MTT | 0.4 µM, 48 h | viability | 63.8%
COc1ccc2c(c1)/C(=N/NC(=O)c1cc3ccccc3[nH]1)C(=O)N2C | ZR75 |  | 30 µM | inhibition | 82.5%
CC(C)(C)c1nc(-c2cccc(NS(=O)(=O)c3c(F)cccc3F)c2F)c(-c2ccnc(N)n2)s1 | WM 266-4 | MTT | 25 µM, 48 h | viability | 47.7%
Cn1c(=O)c(NN=C2C(=O)Nc3ccc(F)cc32)nc2ccccc21 | ZR75 |  | 30 µM | inhibition | 22.6%
NC(=S)NN=C(CS(=O)(=O)c1ccccc1)c1ccc(F)cc1 | WM 266-4 | MTT | 0.4 µM, 48 h | viability | 58%
O=C1Nc2ccc(Cl)cc2/C1=N/NC(=O)c1cc2ccccc2[nH]1 | ZR75 |  | 30 µM | inhibition | 53.9%
CNC(=O)c1cc(Oc2ccc(NC(=O)Nc3ccc(Cl)c(C(F)(F)F)c3)cc2)ccn1 | WM 266-4 | MTT | 6.3 µM, 48 h | viability | 50.7%
Cc1ccc2c(c1)C(=NNc1nc3ccccc3n(C)c1=O)C(=O)N2 | ZR75 |  | 30 µM | inhibition | 71%
